The values below come from PubChem BioAssay.

Each structure is given as a SMILES string. The source made the active and inactive calls.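 Rule for the calls, unless noted: active = a full or partial loss of lipid-probe fluorescence in the fish gall bladder, intestine or both, judged by eye; inactive = no fluorescence loss, or compound toxic to the fish.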

Assay [1] is described as follows: inhibitors of TNFa-induced NFkB p65 translocation, primary screen, imaging, HUVEC, MLSMR starter and 10KST1 sets (AID 438;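 active = inhibition above 20% together with a positive visual image hit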;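 note: compound added about 3h40 before a 20 min TNFalpha stimulation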;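 for inhibition: signal is the nuclear over cytoplasmic p65 intensity ratio per well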). Particulars: HUVEC TNFa-induced p65 nuclear translocation; cell count: measured here: nuclei count (cytotoxicity indicator), at 2.08 µM; inhibition: at 2 µM, stronger effect = higher value, 0% TNFa-plus-vehicle, 100% no-TNFa wells.
Assay [2] can be described thus: endothelial E-selectin expression blockers – imaging, HUVEC, immunofluorescence, MLSMR starter and 10KST1 sets, primary screen (AID 487;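 active = visually confirmed hit in the image check and inhibition above 20%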;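 for inhibition: signal is fraction of cell area covered by stained E-selectin grains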;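 for nuclei count: 100% = median nuclei count of all wells on the same plate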). Particulars: HUVEC TNFalpha-induced E-selectin immunofluorescence imaging, at 2 µM; inhibition: stronger effect = higher value; nuclei count: measured here: cell number, toxicity.
Assay [3] can be described thus: Primary imaging screen for DUSP6 inhibitors that restore phospho-Erk in transfected HeLa cells, chemical complementation (AID 609;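 active = compounds giving at least 50% inhibition in the cell-based MKP-3 phosphatase rescue imaging test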;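 for inhibition: phospho-Erk level distribution per well compared with pooled transfected vehicle control wells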). Particulars: HeLa MKP-3 transfected, phospho-Erk imaging KS statistic, at 10 µM, cells stimulated with TPA for 15 min.
Assay [4] concerns the target Dual specificity protein phosphatase 6 (Homo sapiens) (UniProt Q16828). The description is as above. Particulars: HeLa MKP-3 transfected, phospho-Erk imaging KS statistic; at 10 µM; stronger effect = higher value; cells stimulated with TPA for 15 min.
Assay [5] concerns the target Voltage-gated potassium channel subunit beta-2 (Rattus norvegicus) (UniProt P62483). The experiment in a line: inhibitors of rat Kvbeta2 reductase activity – biochemical, NADPH fluorescence, primary screen (AID 622;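 active = fluorescence slope higher than the sample average by over 3 SD, cut at about -0.22 in these data, passing the limit was not always enough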;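 note: slope of raw intensity against log time taken from 70 to 1610 s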). Particulars: recombinant KvBeta, 4-cyanobenzaldehyde reduction, at 10 µM, stronger effect = higher value.
Assay [6] has the same target. The experiment in a line: enhancers of rat Kvbeta2 NADPH turnover – biochemical, NADPH fluorescence, primary screen (AID 623;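 active = NADPH fluorescence slope more negative than the mean of all samples by about 3 SD, 99.7% confidence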;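 note: fluorescence intensity change per second fitted from 20 to 320 s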). As to conditions: Recombinant KvBeta, NADPH fluorescence decrease slope, 10 min; at 10 µM; stronger effect = lower value.
Assay [7] addresses Muscarinic acetylcholine receptor M4 (Homo sapiens) (UniProt P08173). The assay can be described thus: M4-linked GIRK flux change, two-sided – cell-based, HEK293 M4/GIRK, thallium flux, BTC-AM, M4 allosteric agonist project, primary screen (AID 625;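 active = fluorescence slope after compound addition differing from the mean of all tested samples at 99.7% confidence, mostly higher but some lower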;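 note: thallium influx through GIRK channels coupled to M4 in HEK293 cells with BTC-AM dye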). Particulars: at 10 µM, actives lie on both sides. An outline of the steps: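 Material: HEK293 cells with M4 receptor and GIRK channels; Times: cells overnight at 37 °C, BTC-AM loading 1 h, reads 2 min total; Technique: kinetic BTC-AM fluorescence sampled at 1 Hz, 10 s pre-addition baseline; Read-out basis: slope over 15–24 s of trace normalized to starting intensity; Controls: carbachol positive, DMSO negative.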

Assay [8] in a line: inhibitors of larval lipid processing in zebrafish, primary screen, whole organism, PED6 fluorescence, gall bladder and intestine (AID 686).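 Note: larvae 5 to 7 days old with five fish per well; signal comes from phospholipase A2 cleavage of quenched PED6 carried via bile.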 As to conditions: Zebrafish larvae PED6 lipid processing, fluorescence scoring; screened at 20 µM (by protocol). A digest of the protocol: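 Incubation: overnight exposure of larvae to compound plus PED6 / Test system: live zebrafish larvae aged 5-7 days, whole organism / Amount: 5 larvae per well / Read-out basis: visual per-well fluorescence inhibition score / Signal: visual fluorescence microscopy scoring of gall bladder, gut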

Assay [9] is described as follows: loss of swimming-algae plug formation – whole organism, Chlamydomonas reinhardtii, WT vs cilia-less mutant, absorbance, 96-well, primary screen (AID 463189;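 active = inhibition at or above 50% relative to wild type and mutant plate controls; inactive = inhibition below 50%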;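 note: 0% = wild type cc124 cells in DMSO and 100% = ciliumless bld1 mutant cells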). As to conditions: Chlamydomonas reinhardtii gravitaxis, OD600 absorbance, 2 days; at 10 µM; stronger effect = higher value.
[10] abbreviates: measured here: cell density z-score.
The mark [11] stands for this setting: measured here: nuclear c-Myc green intensity z-score.
[12] abbreviates: measured here: nuclear pErk red intensity z-score, stronger effect = higher value.

Sequence of Muscarinic acetylcholine receptor M4 (Homo sapiens) (P08173 whole entry, looked up): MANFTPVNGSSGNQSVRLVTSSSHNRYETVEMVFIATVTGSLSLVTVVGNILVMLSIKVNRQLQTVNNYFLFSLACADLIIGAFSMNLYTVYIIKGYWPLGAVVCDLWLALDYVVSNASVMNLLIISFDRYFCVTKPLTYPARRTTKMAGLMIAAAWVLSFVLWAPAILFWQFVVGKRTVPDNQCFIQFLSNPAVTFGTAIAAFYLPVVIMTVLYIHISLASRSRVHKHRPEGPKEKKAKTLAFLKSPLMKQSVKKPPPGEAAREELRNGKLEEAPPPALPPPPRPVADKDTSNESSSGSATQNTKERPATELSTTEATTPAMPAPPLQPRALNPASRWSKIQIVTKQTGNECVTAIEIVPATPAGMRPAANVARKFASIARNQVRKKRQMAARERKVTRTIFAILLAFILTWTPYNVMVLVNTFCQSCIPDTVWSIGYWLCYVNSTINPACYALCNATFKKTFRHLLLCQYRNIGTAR
Sequence of Dual specificity protein phosphatase 6 (Homo sapiens) (Q16828 whole entry, looked up): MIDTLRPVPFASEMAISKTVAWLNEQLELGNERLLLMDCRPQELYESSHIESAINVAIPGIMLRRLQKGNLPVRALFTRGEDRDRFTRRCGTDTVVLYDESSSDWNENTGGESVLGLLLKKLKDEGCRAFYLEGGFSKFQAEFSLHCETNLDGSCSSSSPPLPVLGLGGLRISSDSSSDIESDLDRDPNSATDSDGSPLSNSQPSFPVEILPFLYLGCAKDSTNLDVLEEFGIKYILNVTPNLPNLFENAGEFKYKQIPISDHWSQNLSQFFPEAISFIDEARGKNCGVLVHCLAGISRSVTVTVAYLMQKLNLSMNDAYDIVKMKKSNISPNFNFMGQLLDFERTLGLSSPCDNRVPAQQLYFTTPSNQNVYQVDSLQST
Sequence of Voltage-gated potassium channel subunit beta-2 (Rattus norvegicus) (P62483 whole entry, looked up): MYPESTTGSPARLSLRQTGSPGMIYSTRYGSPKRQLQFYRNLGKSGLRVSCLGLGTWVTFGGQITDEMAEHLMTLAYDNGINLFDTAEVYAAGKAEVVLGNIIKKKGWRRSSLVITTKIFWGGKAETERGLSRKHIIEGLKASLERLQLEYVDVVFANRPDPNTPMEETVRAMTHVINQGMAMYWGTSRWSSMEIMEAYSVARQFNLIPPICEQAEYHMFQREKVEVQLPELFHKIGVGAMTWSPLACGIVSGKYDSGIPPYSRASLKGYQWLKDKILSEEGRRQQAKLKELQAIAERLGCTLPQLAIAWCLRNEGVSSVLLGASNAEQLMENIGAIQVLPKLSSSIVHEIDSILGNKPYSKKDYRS

The inhibition is the relative decrease from the control value, in per cent. With `N#Cc1nc(COc2ccc(Cl)cc2)oc1N1CCN(Cc2ccccc2)CC1`, the cell count in assay [1] came to 489. For the same molecule, the inhibition was -3% (inactive) in assay [1], -24.2% (inactive) in assay [2], -2.29% (inactive) in assay [4] and 3.53% (inactive) in [9]. For the same molecule, in assay [2], the nuclei count amounted to 139%. Also, the z-score in [3] (setting [10]) is -0.636; in assay [3] (setting [11]), 0.047; in assay [3] (setting [12]) it was 1.31. In addition, the fluorescence slope in assay [5] is -0.411 (inactive); in assay [7], 0.00907 (inactive). For the same molecule, the NADPH fluorescence slope in [6] was -5.4e-05 (inactive). Moreover, the molecule was classed as inactive in assay [8].

Turning to `CSc1nncc(=O)[nH]1`, in assay [1], the cell count stood at 642. The inhibition was 1.5% (inactive) in [1], -96.8% (inactive) in [2], 6.51% (inactive) in assay [4] and -3.84% (inactive) in assay [9]. This molecule yielded a nuclei count in assay [2] of 160%. In addition, the values for the z-score in [3] (setting [10]), in [3] (setting [11]) and in assay [3] (setting [12]) were 0.525, -0.545 and -0.327, respectively. Further, the results for the fluorescence slope in [5] and in [7] were -0.452 (inactive) and 0.00648 (inactive), respectively. Besides, in [6], the NADPH fluorescence slope was -4.4e-05 (inactive). For the same molecule, the result in assay [8] was inactive.

With `C=CCN=C(C)C1=C(O)CCC1=O`, the cell count in assay [1] worked out at 637. The inhibition is 3.3% (inactive) in [1], -33.6% (inactive) in assay [2], -2.09% (inactive) in [4] and 11.3% (inactive) in [9]. In addition, in assay [2], the nuclei count amounted to 116%. Moreover, the z-score in [3] (setting [10]) is -0.646; in assay [3] (setting [11]), 0.913; in assay [3] (setting [12]), -0.284. Besides, the fluorescence slope in assay [5] is -0.445 (inactive); in assay [7] it was 0.0054 (inactive). The NADPH fluorescence slope in assay [6] was -6.8e-05 (inactive). The result in assay [8] was inactive.

Take `Cc1ccc(C(=O)NCCCNCCCNC(=O)c2ccc(C)nc2)cn1`: the cell count in assay [1] worked out at 393. Besides, the inhibition is -2.8% (inactive) in [1], -153% (inactive) in [2], 3.56% (inactive) in assay [4] and 0.875% (inactive) in assay [9]. In assay [2], the nuclei count was 151%. The z-score was 0.349 in assay [3] (setting [10]), -0.364 in [3] (setting [11]) and -0.725 in [3] (setting [12]). Further, the fluorescence slope is -0.471 (inactive) in assay [5] and 0.00476 (inactive) in [7]. Further, the NADPH fluorescence slope in assay [6] was -8.7e-05 (inactive). In addition, the outcome in assay [8] was inactive.

Turning to `CCCc1cc(=O)oc2c(CN3CCCC3)c(O)ccc12`, the cell count in assay [1] turned out to be 571. Moreover, the inhibition in [1] is -10.8% (inactive); in assay [2] it was -11.6% (inactive); in [4], 0.671% (inactive); in [9], -1.86% (inactive). For the same molecule, in [2], the nuclei count is 118%. For the same molecule, the z-score in [3] (setting [10]) is 0.0938; in assay [3] (setting [11]), -0.952; in [3] (setting [12]) it was -1.55. Further, the values for the fluorescence slope in assay [5] and in assay [7] were -0.0292 (inactive) and 0.0058 (inactive), respectively. In [6], the NADPH fluorescence slope was 1.1e-05 (inactive). Further, the molecule was called inactive in assay [8].

Consider `CC(=O)N(Cc1ccccc1)c1ccc(C(=O)O)cc1`, for which the cell count in assay [1] stood at 486. Also, the inhibition in [1] is -9.7% (inactive); in [2], -65.3% (inactive); in assay [4] it was 3.42% (inactive); in assay [9], 18% (inactive). This molecule also displayed a nuclei count in assay [2] of 95.1%. The z-score in assay [3] (setting [10]) is -0.584; in assay [3] (setting [11]), 0.905; in [3] (setting [12]), 1.49. Further, the results for the fluorescence slope in assay [5] and in assay [7] were -0.454 (inactive) and 0.00471 (inactive), respectively. Moreover, in assay [6], the NADPH fluorescence slope is 3.6e-05 (inactive). In addition, the call in assay [8] was inactive.

Consider `Clc1ccc(COc2ccccn2)c(Cl)c1`, for which, in assay [1], the cell count is 600. Further, the inhibition in assay [1] was 2.8% (inactive); in [2] it was -15.4% (inactive); in assay [4] it was 23.8% (inactive); in assay [9] it was -0.499% (inactive). In [2], this molecule registered a nuclei count of 138%. Further, the z-score in assay [3] (setting [10]) was 0.311; in assay [3] (setting [11]) it was -1.08; in assay [3] (setting [12]) it was -1.17. The fluorescence slope is -0.387 (inactive) in assay [5] and 0.00573 (inactive) in assay [7]. Besides, the NADPH fluorescence slope in assay [6] is -4.6e-05 (inactive). The result in assay [8] was inactive.
